Source: ChEMBL document CHEMBL2146426, “Antitubercular nitrofuran isoxazolines with improved pharmacokinetic properties” (Bioorg Med Chem, 2012)
Values after ≈ are worked out from the molar mass of the structure shown.

Experiments:
[1] = system: Enterococcus faecalis; assay: Antibacterial activity against Enterococcus faecalis ATCC 3186 after overnight incubation by microbroth dilution technique; format: functional
In short: (§1)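 Two-fold serial broth dilutions per CLSI; inoculum about 10^5 CFU/mL; top final drug concentration 200 µg/mL; incubated aerobically overnight at 37°C. MIC read visually as the lowest concentration with no visible growth.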

[2] = Plasma protein binding in mouse at 10 uM after 4 hrs by LC/MS analysis; format: ADME, cell-free; conditions: read-out: PPB (converted)
In short: (§2)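 Compound at 10 µM (0.1% DMSO) in mouse or human plasma. Rapid equilibrium dialysis (MWCO 8K) against DPBS pH 7.4, 4 h at 37°C with orbital shaking. Both chambers matrix-matched, precipitated with acetonitrile containing warfarin internal standard, quantified by LC–MS. %Free = buffer/plasma × 100; %Bound = 100 − %Free.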

[3] = Half life in human liver microsomes; format: ADME, Microsome
[4] = Solubility of the compound at pH 7.4 after 18 hrs by UV spectrometry; format: physicochemical; conditions: buffer, pH 7.4
In short: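 10 mM DMSO stocks diluted 100-fold in system solution buffer pH 7.4 and held 18 h at room temperature. Filtered, diluted 1:1 with isopropanol and measured by UV (230–500 nm). Compared against a 600-fold diluted reference in buffer/isopropanol. Triplicates.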

[5] = Half life in mouse liver microsomes; format: ADME, Microsome
In short: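 Mouse liver microsomes at 0.6381 mg/mL protein in 0.1 M potassium phosphate pH 7.4 with EDTA. Reaction started with NADPH regenerating system at 37°C; six time points including 0, triplicate wells. Quenched in cold acetonitrile with warfarin internal standard, analysed by LC–MS. Half-life from a first-order least-squares fit.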

[6] = Plasma protein binding in human at 10 uM after 4 hrs by LC/MS analysis; format: ADME, cell-free; conditions: read-out: PPB (converted); in short: as §2
[7] = system: Streptococcus pyogenes; assay: Antibacterial activity against Streptococcus pyogenes ATCC 700294 after overnight incubation by microbroth dilution technique; format: functional; in short: as §1
[8] = system: Staphylococcus aureus; assay: Antibacterial activity against Staphylococcus aureus ATCC 29213 after overnight incubation by microbroth dilution technique; format: functional; in short: as §1
[9] = system: Bacillus anthracis; assay: Antibacterial activity against Bacillus anthracis Sterne 34F2 after overnight incubation by microbroth dilution technique; format: functional
In short: (§3)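 Non-mycobacterial strains: two-fold serial dilutions in broth by CLSI microbroth dilution. Inoculum about 10^5 cfu/mL; top final drug concentration 200 µg/mL. Aerobic incubation at 37°C overnight. MIC read visually as the lowest concentration with no visible growth.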

[10] = Apparent permeability of the compound from apical to basal side of human Caco2 cells at 50 umol/L after 2 hrs by UPLC/MS analysis; format: ADME, cell-based; conditions: Caco-2
In short: (§4)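 Caco-2 monolayers grown 7 days on Transwell inserts, washed with HBSS/HEPES pH 7.4. Compound at 50 µmol/L added apically or basolaterally, then 2 h at 37°C. Receiver side sampled and quantified by UPLC/MS. Papp = (dQ/dt)/(A×C0), triplicates.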

[11] = system: Escherichia coli; assay: Antibacterial activity against Escherichia coli K12 after overnight incubation by microbroth dilution technique; format: functional; conditions: K-12; in short: as §3
[12] = system: Streptococcus pneumoniae; assay: Antibacterial activity against Streptococcus pneumoniae DAW27 after overnight incubation by microbroth dilution technique; format: functional; in short: as §1
[13] = Apparent permeability of the compound from basal to apical side of human Caco2 cells at 50 umol/L after 2 hrs by UPLC/MS analysis; format: ADME, cell-based; conditions: Caco-2; in short: as §4
[14] = Volume of distribution in Sprague-Dawley rat at 10 mg/kg, iv; format: ADME, organism-based; design: dose 10 mg/kg, route intravenous; conditions: in vivo
In short: (§5)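 Rats, n=5, given 10 mg/kg IV via femoral vein catheter. Vehicle was 2% ethanol/saline or 30% DMSO/30% propylene glycol/20% PEG 3000/20% saline, depending on compound. Plasma sampled 0–48 h and urine collected in intervals to 48 h; both assayed by LC-MS/MS after acetonitrile precipitation. Non-compartmental analysis: CL = dose/AUC0-∞; fe = cumulative unchanged urinary amount/dose.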

[15] = system: Rattus norvegicus; assay: Oral bioavailability in Sprague-Dawley rat at 100 mg/kg; format: ADME, organism-based; conditions: in vivo
In short: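 Fasted rats, n=5, dosed 100 mg/kg by oral gavage. Vehicle was 2% methanol, 60:40 PEG 3000/water or 10% vitamin E TPGS, depending on compound. Plasma sampled to 48 h and assayed by LC-MS/MS. F = (AUCoral×DoseIV)/(AUCIV×Doseoral), referenced to 10 mg/kg IV.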

[16] = Clearance in Sprague-Dawley rat at 10 mg/kg, iv; format: ADME, organism-based; design: dose 10 mg/kg, route intravenous; conditions: in vivo; in short: as §5
[17] = system: Rattus norvegicus; assay: Toxicity in Sprague-Dawley rat assessed as mortality at 10 mg/kg, iv; format: organism-based; design: dose 10 mg/kg, route intravenous; conditions: in vivo
In short: (§6)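 Observed during rat IV pharmacokinetic study (n=5). Single 10 mg/kg dose via femoral vein catheter, flushed with heparinized locking solution. Vehicle was 2% ethanol/saline or 30% DMSO/30% propylene glycol/20% PEG 3000/20% saline. Animals followed with serial blood sampling to 48 h.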

[18] = Cmax in Sprague-Dawley rat at 10 mg/kg, iv; format: ADME, organism-based; design: dose 10 mg/kg, route intravenous; conditions: in vivo; in short: as §5
[19] = Half life in Sprague-Dawley rat at 10 mg/kg, iv; format: ADME, organism-based; design: dose 10 mg/kg, route intravenous; conditions: in vivo; in short: as §5
[20] = system: Rattus norvegicus; assay: Toxicity in Sprague-Dawley rat assessed as mortality at 100 mg/kg, po; format: organism-based; design: dose 100 mg/kg, route oral; conditions: in vivo
In short: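 Observed during rat oral pharmacokinetic study (n=5). Overnight-fasted animals, water ad libitum, received 100 mg/kg by oral gavage. Vehicle was compound-dependent: 2% methanol (sonicated), 60:40 PEG 3000/water, or 10% vitamin E TPGS. Animals followed with sampling to 48 h.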

[21] = system: Vero; assay: Cytotoxicity against african green monkey Vero cells after 72 hrs by MTT assay; format: cell-based; conditions: Chlorocebus sabaeus
In short: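 Vero cells in DMEM with 10% FBS, seeded at ~10% confluency and left to adhere overnight. Two-fold serial dilutions applied for 72 h at 37°C, 5% CO2. MTT read-out at 570 nm after overnight solubilization.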

[22] = AUC (0 to infinity) in Sprague-Dawley rat at 10 mg/kg, iv; format: ADME, organism-based; design: time infinity, dose 10 mg/kg, route intravenous; conditions: plasma; in short: as §5
[23] = Drug excretion in Sprague-Dawley rat urine at 10 mg/kg, iv; format: ADME, organism-based; design: dose 10 mg/kg, route intravenous; conditions: read-out: Drug excretion; in short: as §5
[24] = system: Rattus norvegicus; assay: Toxicity in Sprague-Dawley rat assessed as seizures at 10 mg/kg, iv; format: organism-based; design: dose 10 mg/kg, route intravenous; conditions: in vivo; in short: as §6
[25] = system: Bacillus subtilis; assay: Antibacterial activity against Bacillus subtilis ATCC 23857 after overnight incubation by microbroth dilution technique; format: functional; in short: as §3

Compound | MIC [1] [µg/mL] | fraction unbound at 4 h, 10 µM [2] | half-life [3] [min] | solubility at 18 h [4] [µg/mL] | half-life [5] [min] | fraction unbound at 4 h, 10 µM [6] | MIC [7] [µg/mL] | MIC [8] [µg/mL] | MIC [9] [µg/mL] | Papp A→B at 2 h, 50 µM [10] [×10⁻⁶ cm/s] | MIC [11] [µg/mL] | MIC [12] [µg/mL] | Papp B→A at 2 h, 50 µM [13] [×10⁻⁶ cm/s] | MIC [25] [µg/mL] | other results
CN1CCN(c2ccc(C3CC(c4ccc([N+](=O)[O-])o4)=NO3)cc2F)C(=O)C1 (stereo unspecified) | 100 (≈ 257 µM) | 0.172 | 289 | 29.2 (≈ 75.2 µM) | 37.2 | 0.391 | 50 (≈ 129 µM) | 6.25 (≈ 16.1 µM) | 25 (≈ 64.4 µM) | 27 | 200 (≈ 515 µM) | 50 (≈ 129 µM) | 38.6 |  | 
O=[N+]([O-])c1ccc(C2=NOC(c3ccc(N4CCSCC4)cc3)C2)o1 (stereo unspecified) | 100 (≈ 278 µM) | 0.013 | 12.6 | 1.9 (≈ 5.29 µM) | 2.4 | 0.015 | > 200 |  |  | 9.62 | > 200 |  | 11.4 |  | 
O=[N+]([O-])c1ccc(C2=NOC(c3ccc(N4CCOCC4)nc3)C2)o1 (stereo unspecified) |  | 0.047 | 202 | 14.1 (≈ 40.9 µM) | 73.8 | 0.033 | 25 (≈ 72.6 µM) | 12.5 (≈ 36.3 µM) | 25 (≈ 72.6 µM) | 6.47 | > 200 |  | 14.2 |  | Vd [14]: 2.86 L/kg; F [15]: 47.9%; clearance [16]: 50.3 mL/min/kg; Activity [17]: Non-toxic; Cmax [18]: 2730 ng/mL; half-life [19]: 43.2 min; Activity [20]: Non-toxic; IC50 [21]: 3.2 µg/mL (≈ 9.29 µM); AUC(0-inf) [22]: 3360 ng·h/mL; dose excreted [23]: 0.02%; Activity [24]: Non-toxic
O=C1COCCN1c1ccc(C2CC(c3ccc([N+](=O)[O-])o3)=NO2)cc1 (stereo unspecified) | > 200 | 0.34 | 602 | 25.9 (≈ 72.4 µM) | 84 | 0.357 | 100 (≈ 280 µM) | 6.25 (≈ 17.5 µM) | 25 (≈ 70 µM) | 12.6 | 25 (≈ 70 µM) | 200 (≈ 560 µM) | 56.5 | 6.25 (≈ 17.5 µM) | 
O=C1COCCN1c1ccc(C2CC(c3ccc([N+](=O)[O-])o3)=NO2)cn1 (stereo unspecified) | > 200 | 0.411 | 91.2 | 21.9 (≈ 61.2 µM) | 60.6 | 0.398 |  | 12.5 (≈ 34.9 µM) | 25 (≈ 69.8 µM) | 8.61 | 25 (≈ 69.8 µM) | 50 (≈ 140 µM) | 45.7 | 12.5 (≈ 34.9 µM) | 
O=[N+]([O-])c1ccc(C2=NOC(c3ccc(N4CC[S+]([O-])CC4)cc3)C2)o1 (stereo unspecified) | 100 (≈ 266 µM) | 0.178 | 272 | 28.9 (≈ 77 µM) | 52.2 | 0.223 | 50 (≈ 133 µM) | 6.25 (≈ 16.6 µM) | 12.5 (≈ 33.3 µM) | 24.2 | 100 (≈ 266 µM) | 50 (≈ 133 µM) | 27.2 | 6.25 (≈ 16.6 µM) | 
